Assay results taken from ChEMBL document CHEMBL4038281, “Competitive protein tyrosine phosphatase 1B (PTP1B) inhibitors, prenylated caged xanthones from Garcinia hanburyi and their inhibitory mechanism” (Bioorg Med Chem, 2017).

Assays:
[1] = molecular target: T1, Tyrosine-protein phosphatase non-receptor type 1 (Homo sapiens, UniProt P18031); test: Inhibition of recombinant human PTP1B (1 to 322 residues) expressed in Escherichia coli using pNPP as substrate incubated for 10 mins measured for 30 mins by spectrometric analysis
T1 sequence (P18031 whole entry): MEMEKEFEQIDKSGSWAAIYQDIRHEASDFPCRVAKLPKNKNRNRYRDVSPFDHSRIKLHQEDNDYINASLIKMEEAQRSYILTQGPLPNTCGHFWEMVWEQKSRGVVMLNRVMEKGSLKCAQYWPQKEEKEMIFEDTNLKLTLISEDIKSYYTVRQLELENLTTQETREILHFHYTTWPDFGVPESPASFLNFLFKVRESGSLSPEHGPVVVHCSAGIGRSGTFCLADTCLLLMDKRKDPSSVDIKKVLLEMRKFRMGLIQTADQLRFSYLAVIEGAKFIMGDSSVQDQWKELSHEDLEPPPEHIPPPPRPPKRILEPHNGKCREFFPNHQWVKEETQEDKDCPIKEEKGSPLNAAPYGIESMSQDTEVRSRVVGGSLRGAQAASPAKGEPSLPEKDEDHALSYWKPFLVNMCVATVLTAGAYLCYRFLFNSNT
Method in brief: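 Enzyme (1 mg/mL stock) was mixed with sample in DMSO and 4 mM pNPP stock in 25 mM Tris-HCl pH 7.5, 1 mM EDTA, 2 mM b-mercaptoethanol and 1 mM DTT.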

[2] = molecular target: T1, Tyrosine-protein phosphatase non-receptor type 1; test: Inhibition of recombinant human PTP1B (1 to 322 residues) expressed in Escherichia coli using pNPP as substrate by Dixon plot analysis
Method in brief: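 Initial velocity with pNPP was recorded over a range of inhibitor concentrations in 25 mM Tris-HCl (pH 7.5) buffer with EDTA, b-mercaptoethanol and DTT at 37 °C, read at 405 nm. Data were fitted by nonlinear regression, and inhibition constants were taken from Dixon plots.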

[3] = molecular target: T1, Tyrosine-protein phosphatase non-receptor type 1; test: Inhibition of recombinant human PTP1B (1 to 322 residues) expressed in Escherichia coli using pNPP as substrate preincubated for 60 mins followed by substrate addition measured at 30 secs interval for 10 mins by UV-spectrophotmetric method; settings: read-out: Ki(app)
Method in brief: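 Activity was read continuously by UV spectrophotometry for 10 min, giving progress curves of 20 points at 30 s intervals. Fixed substrate and several inhibitor levels were used, and any lag was excluded. vi, vs and Kobs were obtained by fitting the progress curves.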

IC50 [1] [nM] | Ki [2] [nM] | SMILES | Ki [3] [nM]
930 | 390 | CO[C@@H]1C2C(=O)c3c(O)c(C/C=C(\C)CCC=C(C)C)c(O)c(CC=C(C)C)c3O[C@@]23[C@H]2C[C@@H]1C(=O)[C@]3(C/C=C(/C)C(=O)O)OC2(C)C (stereo partly specified) | 
740 | 300 | CO[C@@H]1C2C(=O)c3c(O)c4c(c(CC=C(C)C)c3O[C@@]23[C@H]2C[C@@H]1C(=O)[C@]3(C/C=C(/C)C(=O)O)OC2(C)C)O[C@](C)(CCC=C(C)C)C=C4 (stereo partly specified) | 
12800 | 4380 | COC1=C2C(=O)c3c(O)c4c(c(CC=C(C)C)c3O[C@@]23[C@H]2C[C@@H]1C(=O)[C@]3(CC=C(C)C)OC2(C)C)O[C@](C)(CCC=C(C)C)C=C4 | 
3470 | 1210 | CC(C)=CCC/C(C)=C/Cc1c(O)c(CC=C(C)C)c2c(c1O)C(=O)C1=C[C@@H]3C[C@H]4C(C)(C)O[C@@](C/C=C(/C)C(=O)O)(C3=O)[C@@]14O2 [GAMBOGENIC ACID] | 
70200 | 29300 | CC(C)=CCc1c2c(c(O)c3c1O[C@]14C(=C[C@@H]5C[C@H]1C(C)(C)O[C@@]4(/C=C(/C)CO)C5=O)C3=O)C=CC(C)(C)O2 | 

SMILES | IC50 [1] [nM] | Ki [2] [nM] | Ki [3] [nM]
CO[C@@H]1C2C(=O)c3c(O)c4c(c(CC=C(C)C)c3O[C@@]23[C@H]2C[C@@H]1C(=O)[C@]3(C/C=C(/C)C(=O)O)OC2(C)C)OC(C)(C)C=C4 (stereo partly specified) | 4440 | 1750 | 
CC(C)=CCc1c2c(c(O)c3c1O[C@]14C(=C[C@@H]5C[C@H]1C(C)(C)O[C@@]4(CC=C(C)C)C5=O)C3=O)C=CC(C)(C)O2 | > 200000 |  | 
CC(C)=CCC[C@]1(C)C=Cc2c(O)c3c(c(CC=C(C)C)c2O1)O[C@]12C(=C[C@@H]4C[C@H]1C(C)(C)O[C@@]2(C/C=C(/C)C(=O)O)C4=O)C3=O [GAMBOGIC ACID] | 470 | 190 | 499
